# Assay outcomes (PubChem BioAssay)
# EBI2 antag – EBI2 receptor antagonists, beta-arrestin recruitment, primary screen, cell-based, luminescence, 7a,25-OHC stimulation, uHTS | G-protein coupled receptor 183 (Homo sapiens), P32249 | 7a,25-OHC stimulated | inhibition, % at 5 µM | hit rate 0.81% among 360,000 | AID 651636, 2012; in the data active = inhibition above about 38%;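 also: enzyme fragment complementation signal reports receptor beta-arrestin coupling in cells; 0% = agonist plus DMSO wells and 100% = wells without agonist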
# CCR6 antagonist – CCR6 receptor antagonists, primary screen, cell-based, CHO-K1, luminescence, beta-arrestin, uHTS. C-C chemokine receptor type 6 (Homo sapiens), P51684. CHO-K1 CCR6 PathHunter beta-arrestin, CCL20-stimulated. inhibition, % at 20 µM. hit rate 0.49% among 340,000. AID 493098, 2011;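 active = compounds whose inhibition of the agonist-driven luminescence signal at 20 µM reaches about 50%, limit read from the data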;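 also: cells stimulated with CCL20 at 14 nM final; plate controls were DMSO with CCL20 for no effect and DMSO without agonist for full effect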
# Target sequence (P51684 whole entry, looked up): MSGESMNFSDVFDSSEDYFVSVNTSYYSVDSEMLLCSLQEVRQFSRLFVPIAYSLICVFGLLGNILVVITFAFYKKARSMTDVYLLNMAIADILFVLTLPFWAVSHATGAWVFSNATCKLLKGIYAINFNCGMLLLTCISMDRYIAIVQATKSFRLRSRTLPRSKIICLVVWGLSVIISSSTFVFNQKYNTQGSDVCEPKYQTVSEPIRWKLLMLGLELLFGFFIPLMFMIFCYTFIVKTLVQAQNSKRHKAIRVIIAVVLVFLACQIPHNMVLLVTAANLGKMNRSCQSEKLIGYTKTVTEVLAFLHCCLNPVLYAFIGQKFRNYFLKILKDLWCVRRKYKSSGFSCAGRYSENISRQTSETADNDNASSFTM
# CXCR6 block – CXCR6 receptor inhibitors, primary screen, cell-based, beta-arrestin, luminescence, CHO-K1 PathHunter, 1536-well; C-X-C chemokine receptor type 6 (Homo sapiens), O00574; inhibition, % at 20 µM; hit rate 0.36% among 360,000; in the data active = inhibition above about 34%, passing the limit was not always enough;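 also: antagonist mode with CXCL16 agonist at 10 nM final; 0% = 10 nM CXCL16 with DMSO and 100% = unstimulated wells without agonist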
# APJ antagonist – antagonists of human apelin receptor APJ, primary screen, CHO-K1 cells, beta-arrestin complementation, luminescence; hit rate 0.32% among 330,000; AID 2521, 2010; inhibition, % at 20 µM;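 active = inhibition above about 40% at 20 µM, limit read from the data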;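 also: cells challenged with 10 nM apelin-13 agonist together with compound; plate controls were apelin-13 plus DMSO wells for no effect and DMSO wells lacking apelin-13 for full effect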
# APJ ag – agonists of human apelin receptor APJ, primary screen, CHO-K1 cells, PathHunter beta-arrestin, luminescence. P35414. 0% DMSO wells, 100% apelin. activation, % at 20 µM. hit rate 0.11% among 330,000;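 active = activation more than six SD over the plate average, tested at 20 µM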;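 also: 0% = DMSO alone and 100% = apelin-13 at 10 nM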
#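 Incubation: overnight seeding, 90 min compound at 25 °C, 1 h detection; test system: PathHunter CHO-K1 APJ (AGTRL-1) beta-arrestin reporter cells; amount: 1000 cells/well; doses: one dose, 20 µM compound, 1% DMSO; measured by: beta-gal luminescence; measure: agonist-driven arrestin binding to APJ; benchmarks: negative DMSO alone, positive Apelin-13 at 10 nM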
# EBI2 antag conf – EBI2 antagonist hit retest, beta-arrestin, confirmation, cell-based, single concentration, luminescence, 7a,25-OHC stimulation. shares compounds with EBI2 antag. 7a,25-OHC antagonism. inhibition, % at 5 µM. hit rate 29% among 2,400;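 active = inhibition of at least 50%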
# EBI2 agonist – EBI2 agonist activity of antagonist hits, confirmation, counter-screen for EBI2 antagonist project, cell-based, single concentration, agonist mode, luminescence; shares compounds with EBI2 antag; EBI2-expressing cells, 60 min; 0% vehicle, 100% 7α,25-dihydroxycholesterol control; activation, % at 5 µM; 2,400 tested, under 10 active; AID 652000, 2013;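 active = activation of at least 50%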
# bGal cs – E. coli beta-galactosidase enzyme inhibition, confirmation, counter-screen for EBI2 antagonist project, biochemical, luminescence, single concentration. shares compounds with EBI2 antag. purified beta-galactosidase, luminescent Galacton Star, 15 min. inhibition, % at 5 µM. hit rate 1% among 2,400. AID 652176, 2013;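 active = replicate-average signal at least 3 plate SD below neutral wells, shown as high inhibition, flagging enzyme-inhibiting false positives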;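 also: 0% = DMSO wells with enzyme and 100% = wells lacking enzyme; higher means stronger loss of beta-gal luminescence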
# The depositor's hits bear a star; . = no result shown. Hits are enriched below; roughly 1.5% of the tested compounds scored in any of these assays.
SMILES,EBI2 antag,CCR6 antagonist,CXCR6 block,APJ antagonist,APJ ag,EBI2 antag conf,EBI2 agonist,bGal cs
COC(=O)c1ccc2nc(-c3ccc(C#N)cc3)c(Cc3ccsc3)n2c1,63*,.,14,.,.,52*,-1,-17
CC1(C)Cc2c(C#N)c(SCCC#N)nc(N3CCOCC3)c2CO1,10,6,0,-1,-1,.,.,.
CC(=O)Nc1cccc(C(=O)/C=C/c2ccc(/C=C/C(=O)c3cccc(NC(C)=O)c3)cc2)c1,.,.,.,-7,1,.,.,.
CCOc1ccc(-c2c(C#N)c(N)nc3sc(C(=O)c4ccccc4)c(N)c23)cc1,42*,8,14,5,-4,20,1,4
O=C(NCc1ccc(Cl)cc1)C1CCCN(C(=O)c2ccc(Cl)cc2)C1 (stereo unspecified),66*,3,6,12,-5,34,-2,-11
COc1ccc([C@H]2CC(=O)C=C(c3ccc(SC)cc3)C2)cc1,71*,20,10,10,-5,47,0,-11
COc1ccc(OC)c(NC(=O)CSCc2cnn(-c3ccccc3)c2-n2cccc2)c1,15,13,-3,10,-4,.,.,.
COc1ccccc1N1CCN(C(=O)c2ccc3[nH]c(C)c(C)c3c2)CC1,76*,10,3,-14,-2,45,0,-12
Cc1ccc(CCNc2ccc3ccccc3c2)cn1,27,11,-9,-12,-1,.,.,.
O=C(NC12CC3CC(CC(C3)C1)C2)C1CC(=O)N(c2ccc(Br)cc2)C1 (stereo unspecified),51*,-2,-6,-20,-1,33,1,4
CCOC(=O)c1c(-c2cccs2)csc1NC(=O)c1ccco1,0,-17,-5,20,1,.,.,.
CN1CCN(c2ccc(CNS(=O)(=O)c3ccc(Cl)cc3)cc2)CC1,-2,-1,6,-11,-6,.,.,.
COc1ccc(C2c3ccc(O)cc3Oc3ncn4nc(-c5ccccn5)nc4c32)cc1 (stereo unspecified),47*,9,-9,25,-4,18,0,6
O=C1CCN(Cc2ccccc2)C=C1c1ccc(C(F)(F)F)cc1,69*,18,0,3,-2,48,-1,-15
Cc1ccnc(NC(=O)c2sc3cc(Cl)ccc3c2Cl)c1,55*,-1,-1,-4,0,55*,-2,-11
C[C@@H]1c2ccccc2N2C[C@H](Cc3ccc(C(=O)c4ccccc4)cc3)C[C@@H]12,-4,.,1,.,.,.,.,.
COc1cc(/C=C(\C#N)C(=O)c2c(C)[nH]c3ccccc23)cc(OC)c1OC,45*,11,-5,6,1,35,3,7
COC(=O)C1=CN(c2ccc3c(c2)OCO3)C(N)=C(C#N)C1c1ccccc1 (stereo unspecified),0,.,.,.,.,.,.,.
Cc1ccc(F)c(CNC(=O)C2CCC(=O)N(Cc3ccccn3)C2)c1F (stereo unspecified),-11,4,-12,19,-6,.,.,.
CCOC(=O)c1cnc2c(cnn2C)c1NCCCn1ccnc1,-1,14,4,4,-1,.,.,.
c1ccc(Oc2ncnc3oc(-c4ccccc4)cc23)cc1,50*,-4,2,16,-1,47,0,3
CC(=O)NN1C(=O)/C(=C\c2ccc(O)cc2)SC1=S,-1,50,32,35,-8,.,.,.
O=C(N/N=C/c1ccc(-c2cccc([N+](=O)[O-])c2)o1)c1cccs1,0,3,-5,-1,-3,.,.,.
O=C(COc1ccc(Cl)cc1)NCCCNC(=O)c1ccncc1,-6,-9,-1,4,-1,.,.,.
COc1cccc(/C=C/C(=O)N2CCN(S(=O)(=O)c3ccccc3)CC2)c1OC,45*,8,1,6,-4,20,0,3
SMILES,EBI2 antag,CCR6 antagonist,CXCR6 block,APJ antagonist,APJ ag,EBI2 antag conf,EBI2 agonist,bGal cs
CCOc1ccc(S(=O)(=O)N2CCN(C(=O)COc3ccc(Br)cc3)CC2)cc1,88*,22,-2,-17,0,81*,1,2
Cc1cc(Br)c2c(c1)[C@](O)(c1cn(C)c3ccccc13)C(=O)N2C,-2,.,.,.,.,.,.,.
O=C(O)CCC(C(=O)O)N1C(=O)C2C3CCC(C3)C2C1=O (stereo unspecified),-11,.,-4,.,.,.,.,.
O=C(Nc1cccnc1)/C(N=Nc1ccc(Cl)c(C(F)(F)F)c1)=C(\O)c1ccccc1,8,-3,2,-12,-2,.,.,.
CC1CCCCC1NC(=O)COC(=O)c1c2c(nc3ccccc13)/C(=C\c1ccco1)CC2 (stereo unspecified),12,18,11,.,.,.,.,.
CC(=O)n1cc([C@H]2C=C(C(=O)N3CCN(Cc4ccccc4)CC3)O[C@@H](OCc3ccc(CO)cc3)C2)c2ccccc21,47*,1,8,-14,1,16,-1,-10
O=C(NCCc1ccc(Cl)cc1)C1CCN(S(=O)(=O)c2ccc(Br)s2)CC1,51*,11,-3,3,-5,11,-1,-10
Cc1ccc(C)c(N2CCN(C(=O)c3ccc4nc(-c5ccco5)c(-c5ccco5)nc4c3)CC2)c1,44*,9,12,2,1,33,-1,11
COc1cc(C2=CN(Cc3ccccc3)CCC2=O)cc(OC)c1OC,5,2,-4,11,-2,.,.,.
COc1ccc(N(CC(=O)N2CCC(C(N)=O)CC2)S(=O)(=O)c2ccccc2)cc1,5,-3,5,5,1,.,.,.
O=C(NCc1ccc2c(c1)OCO2)C1CCN(S(=O)(=O)c2cccs2)CC1,10,5,-3,-5,-2,.,.,.
Cc1ccc(C)c(S(=O)(=O)N2CCN(C(=O)CCNC(=O)c3ccc(Br)cc3)CC2)c1,75*,6,3,20,-2,33,1,2
